Consider one molecule from ChEMBL document CHEMBL3352456, “Design, synthesis and biological activity of a novel Rutin analogue with improved lipid soluble properties” (Bioorg Med Chem, 2015).

For data set [1], the system named is K562. In words: Induction of apoptosis in human K562 cells assessed as apoptotic cells at 10 uM after 3 days by Annexin-V staining-based assay (reference value: 11.37%). Format: functional.
The test system of data set [2] is Trichophyton mentagrophytes. The data set can be described thus: Antifungal activity against Trichophyton mentagrophytes (Robin) Blanchard CBS 160.66 assessed as growth inhibition at 100 ug/ml measured on day 7 by sabouraud dextrose agar diffusion method relative to control. Format: functional. The settings on record: (Robin) Blanchard CBS 160.66, 168 h, read-out: GI. The method, boiled down: (§1)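 Dermatophyte strains kept on Sabouraud dextrose agar slants. Mycelium disks (10 mm) from a stationary-phase culture grown at 26 ± 1 °C on cellophane over SDA to log phase, then moved onto SDA containing compound added from DMSO stock at 45 °C (final DMSO 0.1%; DMSO-only controls). Colony diameter measured daily for 7 days. % inhibition = (dex − dex')/dex × 100. Three replicates per concentration; mean of three independent experiments.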

Data set [3] has as its system K562. The data set can be described thus: Induction of apoptosis in human K562 cells assessed as apoptotic cells at 500 uM after 3 days by Annexin-V staining-based assay (reference value: 11.37%). Format: functional.
For data set [4], the system named is K562. The data set can be described thus: Induction of apoptosis in human K562 cells assessed as late apoptotic cells at 5 uM after 3 days by Annexin-V staining-based assay (reference value: 5.96%). The data set is classed as functional.
Data set [5] relates to K562. The data set can be described thus: Induction of apoptosis in human K562 cells assessed as late apoptotic cells at 500 uM after 3 days by Annexin-V staining-based assay (reference value: 5.96%). Format: functional.
For data set [6], the target named is Nuclear factor NF-kappa-B complex (Homo sapiens) (UniProt Q00653+P19838+Q04206). The data set can be described thus: Inhibition of NF-kappaB (unknown origin)/32P-labeled oligonucleotide interaction at 0.1 to 10 mM after 20 mins by electrophoretic mobility shift assay. Format: protein-complex assay. In a few lines:
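Probe was a double-stranded 32P-labelled oligonucleotide (0.25 ng) in buffer of 10% glycerol, 0.05% NP-40, 10 mM Tris-HCl pH 7.5, 50 mM NaCl, 0.5 mM DTT and 10 mM MgCl2. Compound and probe were bound for 20 min at room temperature, then recombinant NF-kappaB p50 was added for a further 20 min. Samples were run on 6% polyacrylamide in 0.25× TBE at 200 V.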

For data set [7], the system named is Trichophyton tonsurans. The data set can be described thus: Antifungal activity against Trichophyton tonsurans Malmsten CBS 483.76 assessed as growth inhibition at 100 ug/ml measured on day 7 by sabouraud dextrose agar diffusion method relative to control. The data set is classed as functional. The settings on record: Malmsten CBS 483.76, 168 h, read-out: GI. The method, boiled down: as §1

Data set [8] concerns K562. In words: Induction of apoptosis in human K562 cells assessed as dead cells at 5 uM after 3 days by Annexin-V staining-based assay (reference value: 1.29%). Format: functional.
Data set [9] has as its system Trichophyton mentagrophytes. The data set can be described thus: Antifungal activity against Trichophyton mentagrophytes (Robin) Blanchard CBS 160.66 assessed as growth inhibition at 20 ug/ml measured on day 7 by sabouraud dextrose agar diffusion method relative to control. Format: functional. As to conditions: (Robin) Blanchard CBS 160.66, 168 h, read-out: GI. The method, boiled down: as §1

For data set [10], the system named is Trichophyton violaceum. In words: Antifungal activity against Trichophyton violaceum Malmsten CBS 459.61 assessed as growth inhibition at 20 ug/ml measured on day 7 by sabouraud dextrose agar diffusion method relative to control. Format: functional. As to conditions: Malmsten CBS 459.61, 168 h, read-out: GI. The method, boiled down:
as §1

The subject of data set [11] is Trichophyton tonsurans. In words: Antifungal activity against Trichophyton tonsurans Malmsten CBS 483.76 assessed as growth inhibition at 20 ug/ml measured on day 7 by sabouraud dextrose agar diffusion method relative to control. Format: functional. As to conditions: Malmsten CBS 483.76, 168 h, read-out: GI. In a few lines:
as §1

Data set [12] deals with K562. In words: Antiproliferative activity against human K562 cells assessed as cell number after 3 days by Coulter counter. The settings on record: K562, 72 h.
The test system of data set [13] is K562. In words: Induction of apoptosis in human K562 cells assessed as early apoptotic cells at 5 uM after 3 days by Annexin-V staining-based assay (reference value: 5.41%). Format: functional.
Data set [14] deals with Epidermophyton floccosum. The data set can be described thus: Antifungal activity against Epidermophyton floccosum (Hartz) Langeron and Milochevitch CBS 358.93 assessed as growth inhibition at 100 ug/ml measured on day 7 by sabouraud dextrose agar diffusion method relative to control. Format: functional. The settings on record: (Hartz) Langeron and Milochevitch CBS 358.93, 168 h, read-out: GI. The method, boiled down: as §1

A short description of data set [15]: Antioxidant activity assessed as superoxide anion radical scavenging by photochemiluminescence method relative to trolox using formulation containing O/W. The data set is classed as physicochemical.
Data set [16] deals with K562. The data set can be described thus: Induction of apoptosis in human K562 cells assessed as live cells at 10 uM after 3 days by Annexin-V staining-based assay (reference value: 87.33%). The data set is classed as functional.

The structures appear in SMILES notation. Activity calls are given as the source filed them. The calls are words filed in the database; no cut-off is given here.

Chain of Nuclear factor NF-kappa-B complex (Homo sapiens) (P19838 whole entry, looked up): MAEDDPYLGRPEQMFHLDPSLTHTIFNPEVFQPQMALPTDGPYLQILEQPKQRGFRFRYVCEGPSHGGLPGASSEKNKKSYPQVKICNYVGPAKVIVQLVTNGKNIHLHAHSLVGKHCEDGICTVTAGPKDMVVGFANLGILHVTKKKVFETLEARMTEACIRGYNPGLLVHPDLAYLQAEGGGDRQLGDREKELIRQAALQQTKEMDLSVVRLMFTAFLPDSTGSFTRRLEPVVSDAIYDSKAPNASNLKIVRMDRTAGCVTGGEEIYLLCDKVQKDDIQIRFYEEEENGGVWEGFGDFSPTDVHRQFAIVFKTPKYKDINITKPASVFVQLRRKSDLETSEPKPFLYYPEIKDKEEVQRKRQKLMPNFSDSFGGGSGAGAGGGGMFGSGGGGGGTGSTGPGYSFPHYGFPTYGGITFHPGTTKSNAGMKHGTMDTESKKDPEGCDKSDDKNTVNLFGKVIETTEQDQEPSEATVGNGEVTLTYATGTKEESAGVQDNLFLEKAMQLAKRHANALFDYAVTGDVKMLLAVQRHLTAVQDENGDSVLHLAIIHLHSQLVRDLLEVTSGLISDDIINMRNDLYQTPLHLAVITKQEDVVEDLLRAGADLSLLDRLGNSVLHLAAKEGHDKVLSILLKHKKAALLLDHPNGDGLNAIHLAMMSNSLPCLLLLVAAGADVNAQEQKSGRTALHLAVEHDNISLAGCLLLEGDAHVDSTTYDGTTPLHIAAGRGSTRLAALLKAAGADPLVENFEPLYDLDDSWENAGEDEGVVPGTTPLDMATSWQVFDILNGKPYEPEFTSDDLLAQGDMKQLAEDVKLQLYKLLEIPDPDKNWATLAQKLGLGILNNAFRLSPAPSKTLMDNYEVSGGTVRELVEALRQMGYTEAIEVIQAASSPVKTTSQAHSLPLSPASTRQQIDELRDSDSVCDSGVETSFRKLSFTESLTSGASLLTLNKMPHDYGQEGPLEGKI
Chain of Nuclear factor NF-kappa-B complex (Homo sapiens) (Q00653 whole entry, looked up): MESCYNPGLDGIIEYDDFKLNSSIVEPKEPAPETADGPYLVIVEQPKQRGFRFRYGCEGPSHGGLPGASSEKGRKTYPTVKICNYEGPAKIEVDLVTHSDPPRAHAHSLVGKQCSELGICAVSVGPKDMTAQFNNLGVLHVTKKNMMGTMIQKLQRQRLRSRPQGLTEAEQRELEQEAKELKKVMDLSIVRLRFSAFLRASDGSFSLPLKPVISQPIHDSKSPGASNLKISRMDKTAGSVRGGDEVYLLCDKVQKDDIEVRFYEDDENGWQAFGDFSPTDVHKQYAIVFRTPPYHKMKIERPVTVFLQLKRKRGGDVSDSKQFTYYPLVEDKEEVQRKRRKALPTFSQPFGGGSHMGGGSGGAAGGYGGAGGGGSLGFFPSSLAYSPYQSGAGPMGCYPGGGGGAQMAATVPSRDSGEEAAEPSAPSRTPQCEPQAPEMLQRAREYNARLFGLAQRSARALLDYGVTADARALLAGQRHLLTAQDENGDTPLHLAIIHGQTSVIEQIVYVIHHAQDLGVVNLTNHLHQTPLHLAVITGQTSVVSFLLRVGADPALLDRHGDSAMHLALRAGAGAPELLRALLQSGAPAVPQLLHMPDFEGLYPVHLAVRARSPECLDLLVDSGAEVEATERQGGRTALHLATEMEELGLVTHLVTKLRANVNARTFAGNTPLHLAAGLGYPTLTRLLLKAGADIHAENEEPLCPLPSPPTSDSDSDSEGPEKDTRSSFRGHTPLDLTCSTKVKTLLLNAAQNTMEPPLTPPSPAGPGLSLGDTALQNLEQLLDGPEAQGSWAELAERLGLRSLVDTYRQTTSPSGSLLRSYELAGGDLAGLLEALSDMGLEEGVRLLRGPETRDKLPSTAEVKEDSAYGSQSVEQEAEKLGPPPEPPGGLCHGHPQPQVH
Chain of Nuclear factor NF-kappa-B complex (Homo sapiens) (Q04206 whole entry, looked up): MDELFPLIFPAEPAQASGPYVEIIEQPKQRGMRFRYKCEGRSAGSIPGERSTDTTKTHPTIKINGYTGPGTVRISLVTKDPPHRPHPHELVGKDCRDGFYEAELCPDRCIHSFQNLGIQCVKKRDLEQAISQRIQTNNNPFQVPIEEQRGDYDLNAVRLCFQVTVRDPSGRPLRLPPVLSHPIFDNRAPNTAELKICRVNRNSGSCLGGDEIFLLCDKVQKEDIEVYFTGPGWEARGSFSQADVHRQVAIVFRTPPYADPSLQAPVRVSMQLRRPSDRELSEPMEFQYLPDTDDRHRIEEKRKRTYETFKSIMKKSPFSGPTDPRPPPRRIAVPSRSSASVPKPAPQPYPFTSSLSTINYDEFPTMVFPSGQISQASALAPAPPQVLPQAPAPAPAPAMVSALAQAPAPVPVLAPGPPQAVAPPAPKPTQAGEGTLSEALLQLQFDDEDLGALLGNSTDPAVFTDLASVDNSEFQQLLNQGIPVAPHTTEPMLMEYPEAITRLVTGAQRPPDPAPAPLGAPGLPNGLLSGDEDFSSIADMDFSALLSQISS

On to `C[C@@H]1O[C@@H](OC[C@H]2O[C@@H](Oc3c(-c4ccc(O)c(O)c4)oc4cc(O)cc(O)c4c3=O)[C@H](O)[C@@H](O)[C@@H]2O)[C@H](O)[C@H](O)[C@H]1O` [RUTIN], for which the outcome in data set [1], in data set [4], in data set [8], in data set [13] and in [16] was inactive. Moreover, the inhibition of growth at 100 µg/mL in data set [2] stood at 3.3%; in [7], 2.8%; in data set [14], 2.2%. Moreover, the Activity in [3] came to 13.2%; in [5], 4.05%; in data set [15] it was 5.04 µmol/g. The inhibition result in data set [6] is “Active”. Besides, the inhibition of growth at 20 µg/mL is 0% in data set [9], 2.1% in data set [10] and 0% in [11]. The IC50 in data set [12] was found to be 897 µM.
